# Laboratory results published in ChEMBL document CHEMBL1157242, “Triterpene saponins with gastroprotective effects from tea seed (the seeds of Camellia sinensis)” (2006).
# Counter-ions that a name gives are not always drawn.
# Columns and labels:
# Settings in all cases: Gastric mucosa
# Rattus norvegicus [1] = experiment: Gastroprotective effect in […] assessed as inhibition of ethanol-induced gastric mucosal lesions at 5 mg/kg, po administered 1 hr prior to ethanol challenge relative to control; format: functional
# Outline: (§1)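 Male […] fasted 24-26 h with free access to water, conscious. Given agent orally at 5.0 mL/kg, suspended in 5% acacia or 0.5% CMC-Na. 1 h later, 99.5% ethanol 1.5 mL/rat by orogastric tube. After 1 h, stomach fixed with 1.5% formalin and opened. Lesion index is total lesion length (mm). Inhibition is versus vehicle controls, n = 4-6.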
# Rattus norvegicus [2] = experiment: Gastroprotective effect in […] assessed as inhibition of ethanol-induced gastric mucosal lesions at 5 mg/kg, po administered 1 hr prior to ethanol challenge relative to control
# Rattus norvegicus [3] = experiment: Gastroprotective effect in […] assessed as inhibition of ethanol-induced gastric mucosal lesions at 150 mg/kg, po administered 1 hr prior to ethanol challenge relative to control; format: functional; outline: as §1
# Rattus norvegicus [4] = experiment: Gastroprotective effect in […] assessed as inhibition of ethanol-induced gastric mucosal lesions at 300 mg/kg, po administered 1 hr prior to ethanol challenge relative to control; format: functional; outline: as §1
# Rattus norvegicus [5] = experiment: Gastroprotective effect in […] assessed as inhibition of ethanol-induced gastric mucosal lesions at 75 mg/kg, po administered 1 hr prior to ethanol challenge relative to control; format: functional; outline: as §1
# Rattus norvegicus [6] = experiment: Gastroprotective effect in […] assessed as inhibition of ethanol-induced gastric mucosal lesions at 20 mg/kg, po administered 1 hr prior to ethanol challenge relative to control; format: functional; outline: as §1
# Rattus norvegicus [7] = experiment: Gastroprotective effect in […] assessed as inhibition of ethanol-induced gastric mucosal lesions at 10 mg/kg, po administered 1 hr prior to ethanol challenge relative to control; format: functional; outline: as §1
# Rattus norvegicus [8] = experiment: Gastroprotective effect in […] assessed as inhibition of ethanol-induced gastric mucosal lesions at 15 mg/kg, po administered 1 hr prior to ethanol challenge relative to control; format: functional; outline: as §1
compound,measurement,setting,value
C/C=C(/C)C(=O)O[C@H]1[C@H](O)[C@@]2(COC(C)=O)C(CC1(C)C)C1=CCC3[C@@]4(C)CC[C@H](O[C@@H]5O[C@H](C(=O)O)[C@@H](O)[C@H](O[C@@H]6OC[C@H](O)[C@H](O)[C@H]6O[C@@H]6OC[C@@H](O)[C@H](O)[C@H]6O)[C@H]5O[C@H]5O[C@H](CO)[C@H](O)[C@H](O)[C@H]5O)[C@@](C)(CO)C4CC[C@@]3(C)[C@]1(C)C[C@H]2O (stereo partly drawn) [THEASAPONINS A2],inhibition in vivo at 5 mg/kg,Rattus norvegicus [1],54.7%
C/C=C(/C)C(=O)O[C@H]1[C@H](O)[C@@]2(COC(C)=O)C(CC1(C)C)C1=CCC3[C@@]4(C)CC[C@H](O[C@@H]5O[C@H](C(=O)O)[C@@H](O)[C@H](O[C@@H]6OC[C@H](O)[C@H](O)[C@H]6O[C@@H]6OC[C@@H](O)[C@H](O)[C@H]6O)[C@H]5O[C@H]5O[C@H](CO)[C@H](O)[C@H](O)[C@H]5O)[C@@](C)(C=O)C4CC[C@@]3(C)[C@]1(C)C[C@H]2O (stereo partly drawn) [THEASAPONINS E2],inhibition in vivo at 5 mg/kg,Rattus norvegicus [2],77.6%
C/C=C(/C)C(=O)O[C@H]1[C@H](O)[C@@]2(COC(C)=O)C(CC1(C)C)C1=CCC3[C@@]4(C)CC[C@H](O[C@@H]5O[C@H](C(=O)O)[C@@H](O)[C@H](O[C@@H]6OC[C@H](O)[C@H](O)[C@H]6O[C@@H]6OC[C@@H](O)[C@H](O)[C@H]6O)[C@H]5O[C@H]5O[C@H](CO)[C@H](O)[C@H](O)[C@H]5O)[C@@](C)(C(=O)OC)C4CC[C@@]3(C)[C@]1(C)C[C@H]2O (stereo partly drawn) [THEASAPONINS F3],inhibition in vivo at 5 mg/kg,Rattus norvegicus [1],42.1%
NC[C@H]1CC[C@H](C(=O)Oc2ccc(CCC(=O)O)cc2)CC1 [CETRAXATE HYDROCHLORIDE],inhibition in vivo at 150 mg/kg,Rattus norvegicus [3],65.6%
same,inhibition in vivo at 300 mg/kg,Rattus norvegicus [4],79.4%
same,inhibition in vivo at 75 mg/kg,Rattus norvegicus [5],41.2%
COc1ccc2[nH]c([S+]([O-])Cc3ncc(C)c(OC)c3C)nc2c1 (stereo not drawn) [OMEPRAZOLE],inhibition in vivo at 20 mg/kg,Rattus norvegicus [6],89.4%
same,inhibition in vivo at 10 mg/kg,Rattus norvegicus [7],43.1%
same,inhibition in vivo at 15 mg/kg,Rattus norvegicus [8],82%
C/C=C(/C)C(=O)O[C@H]1[C@H](O)[C@@]2(CO)C(CC1(C)C)C1=CCC3[C@@]4(C)CC[C@H](O[C@@H]5O[C@H](C(=O)O)[C@@H](O)[C@H](O[C@@H]6OC[C@H](O)[C@H](O)[C@H]6O[C@@H]6OC[C@@H](O)[C@H](O)[C@H]6O)[C@H]5O[C@H]5O[C@H](CO)[C@H](O)[C@H](O)[C@H]5O)[C@@](C)(CO)C4CC[C@@]3(C)[C@]1(C)C[C@H]2O (stereo partly drawn) [THEASAPONINS A1],inhibition in vivo at 5 mg/kg,Rattus norvegicus [1],37%
C/C=C(/C)C(=O)O[C@H]1[C@H](OC(C)=O)[C@@]2(CO)C(CC1(C)C)C1=CCC3[C@@]4(C)CC[C@H](O[C@@H]5O[C@H](C(=O)O)[C@@H](O)[C@H](O[C@@H]6OC[C@H](O)[C@H](O)[C@H]6O[C@@H]6OC[C@@H](O)[C@H](O)[C@H]6O)[C@H]5O[C@H]5O[C@H](CO)[C@H](O)[C@H](O)[C@H]5O)[C@@](C)(CO)C4CC[C@@]3(C)[C@]1(C)C[C@H]2O (stereo partly drawn) [ASSAMSAPONINS D],inhibition in vivo at 5 mg/kg,Rattus norvegicus [1],47.9%
C/C=C(/C)C(=O)O[C@H]1CC(C)(C)CC2C3=CCC4[C@@]5(C)CC[C@H](O[C@@H]6O[C@H](C(=O)O)[C@@H](O)[C@H](O[C@@H]7OC[C@H](O)[C@H](O)[C@H]7O[C@@H]7OC[C@@H](O)[C@H](O)[C@H]7O)[C@H]6O[C@H]6O[C@H](CO)[C@H](O)[C@H](O)[C@H]6O)[C@@](C)(C=O)C5CC[C@@]4(C)[C@]3(C)C[C@@H](O)[C@]21CO (stereo partly drawn) [ASSAMSAPONINS A],inhibition in vivo at 5 mg/kg,Rattus norvegicus [1],61%
C/C=C(/C)C(=O)O[C@H]1[C@H](OC(C)=O)[C@@]2(CO)C(CC1(C)C)C1=CCC3[C@@]4(C)CC[C@H](O[C@@H]5O[C@H](C(=O)O)[C@@H](O)[C@H](O[C@@H]6OC[C@H](O)[C@H](O)[C@H]6O[C@@H]6OC[C@@H](O)[C@H](O)[C@H]6O)[C@H]5O[C@H]5O[C@H](CO)[C@H](O)[C@H](O)[C@H]5O)[C@@](C)(C=O)C4CC[C@@]3(C)[C@]1(C)C[C@H]2O (stereo partly drawn) [THEASAPONINS E1],inhibition in vivo at 5 mg/kg,Rattus norvegicus [2],71.4%
